{"source": "ChEMBL document CHEMBL1129275", "about": "“Synthesis and in vitro and in vivo characteristics of an iodinated analogue of the beta-adrenoceptor antagonist carazolol” (J Med Chem, 1996)", "key": {"[1]": {"tested_on": "Oryctolagus cuniculus", "assay": "Biodistribution pattern of [123I]- ligand was evaluated in lung of anesthetized rabbit after Intravenous injection of 50 uCi after 4 hr", "assay_type": "ADME, organism-based", "details": "in vivo", "method_in_brief": "(§1)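 Male New Zealand white rabbits, 2.5–3.5 kg, anesthetized with 5 mg/kg xylazine plus 30 mg/kg ketamine im. Each received 50 uCi radioligand (specific activity > 5000 Ci/mmol) iv via ear vein. Animals were killed with 200 mg/kg pentobarbital im at the set time. Blood was drawn by intracardiac puncture and organs weighed. Gamma counting was decay-corrected, expressed as %ID x kg body weight/g tissue, mean ± SEM, n = 3/time point.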"}, "[2]": {"tested_on": "Oryctolagus cuniculus", "assay": "Biodistribution pattern of [123I]- ligand was evaluated in spleen of anesthetized rabbit after Intravenous injection of 50 uCi after 24 hr", "assay_type": "ADME, organism-based", "details": "in vivo", "method_in_brief": "(§2)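 Male New Zealand white rabbits (2.5–3.5 kg), anesthetized with xylazine 5 mg/kg plus ketamine 30 mg/kg im, given 50 µCi radioligand (specific activity >5000 Ci/mmol) iv via ear vein. Euthanized at set times by pentobarbital 200 mg/kg im, n = 3/time point. Organs removed and weighed, gamma-counted, decay/weight corrected; expressed as % ID x kg body weight/g tissue, mean ± SEM.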"}, "[3]": {"tested_on": "Oryctolagus cuniculus", "assay": "Biodistribution pattern of [123I]- ligand was evaluated in fat of anesthetized rabbit after Intravenous injection of 50 uCi after 1 hr", "assay_type": "ADME, organism-based, Adipose tissue", "details": "in vivo", "method_in_brief": "as §1"}, "[4]": {"tested_on": "Oryctolagus cuniculus", "assay": "Biodistribution pattern of [123I]- ligand was evaluated in lung of anesthetized rabbit after Intravenous injection of 50 uCi after 6 hr", "assay_type": "ADME, organism-based", "details": "in vivo", "method_in_brief": "as §1"}, "[5]": {"tested_on": "Oryctolagus cuniculus", "assay": "Biodistribution pattern of [123I]- ligand was evaluated in muscle of anesthetized rabbit after Intravenous injection of 50 uCi after 6 hr", "assay_type": "ADME, organism-based, Muscle tissue", "details": "in vivo", "method_in_brief": "as §2"}, "[6]": {"tested_on": "Oryctolagus cuniculus", "assay": "Biodistribution pattern of [123I]- ligand was evaluated in muscle of anesthetized rabbit after Intravenous injection of 50 uCi after 24 hr", "assay_type": "ADME, organism-based, Muscle tissue", "details": "in vivo", "method_in_brief": "as §1"}, "[7]": {"tested_on": "Oryctolagus cuniculus", "assay": "Biodistribution pattern of [123I]- ligand was evaluated in liver of anesthetized rabbit after Intravenous injection of 50 uCi after 5 min", "assay_type": "ADME, organism-based", "details": "in vivo", "method_in_brief": "as §1"}, "[8]": {"tested_on": "Oryctolagus cuniculus", "assay": "Biodistribution pattern of [123I]- ligand was evaluated in spleen of anesthetized rabbit after Intravenous injection of 50 uCi after 1 hr", "assay_type": "ADME, organism-based", "details": "in vivo", "method_in_brief": "as §2"}, "[9]": {"tested_on": "Oryctolagus cuniculus", "assay": "Biodistribution pattern of [123I]- ligand was evaluated in blood of anesthetized rabbit after Intravenous injection of 50 uCi after 30 min", "assay_type": "ADME, organism-based", "details": "in vivo, 0.5 h", "method_in_brief": "as §1"}, "[10]": {"tested_on": "Oryctolagus cuniculus", "assay": "[…] biodistribution pattern of [123I]- ligand was evaluated in kidney of anesthetized rabbit after Intravenous injection of 50 uCi after 2 hr", "assay_type": "ADME, organism-based", "details": "in vivo", "method_in_brief": "as §2"}, "[11]": {"tested_on": "Oryctolagus cuniculus", "assay": "Biodistribution pattern of [123I]- ligand was evaluated in intestine of anesthetized rabbit after Intravenous injection of 50 uCi after 4 hr", "assay_type": "ADME, organism-based", "details": "in vivo", "method_in_brief": "as §1"}, "[12]": {"tested_on": "Oryctolagus cuniculus", "assay": "Biodistribution pattern of [123I]- ligand was evaluated in right ventricular muscle of anesthetized rabbit after Intravenous injection of 50 uCi after 4 hr", "assay_type": "ADME, organism-based, Muscle tissue", "details": "in vivo", "method_in_brief": "as §2"}, "[13]": {"tested_on": "Oryctolagus cuniculus", "assay": "Biodistribution pattern of [123I]- ligand was evaluated in liver of anesthetized rabbit after Intravenous injection of 50 uCi after 6 hr", "assay_type": "ADME, organism-based", "details": "in vivo", "method_in_brief": "as §1"}, "[14]": {"tested_on": "Oryctolagus cuniculus", "assay": "Biodistribution pattern of [123I]- ligand was evaluated in right ventricular muscle of anesthetized rabbit after Intravenous injection of 50 uCi after 30 min", "assay_type": "ADME, organism-based, Muscle tissue", "details": "in vivo, 0.5 h", "method_in_brief": "as §2"}, "[15]": {"tested_on": "Oryctolagus cuniculus", "assay": "Biodistribution pattern of [123I]- ligand was evaluated in right ventricular muscle of anesthetized rabbit after Intravenous injection of 50 uCi after 5 min", "assay_type": "ADME, organism-based, Muscle tissue", "details": "in vivo", "method_in_brief": "as §2"}, "[16]": {"tested_on": "Oryctolagus cuniculus", "assay": "Biodistribution pattern of [123I]- ligand was evaluated in right ventricular muscle of anesthetized rabbit after Intravenous injection of 50 uCi after 24 hr", "assay_type": "ADME, organism-based, Muscle tissue", "details": "in vivo", "method_in_brief": "as §2"}, "[17]": {"tested_on": "Oryctolagus cuniculus", "assay": "Biodistribution pattern of [123I]- ligand was evaluated in kidney of anesthetized rabbit after Intravenous injection of 50 uCi after 30 min", "assay_type": "ADME, organism-based", "details": "in vivo, 0.5 h", "method_in_brief": "as §1"}, "[18]": {"tested_on": "Oryctolagus cuniculus", "assay": "Cerebral biodistribution pattern of [123I]- ligand was evaluated in pituitary gland of anesthetized rabbit after Intravenous injection of 50 uCi after 6 hr", "assay_type": "ADME, organism-based", "details": "in vivo", "method_in_brief": "as §2"}, "[19]": {"tested_on": "Oryctolagus cuniculus", "assay": "Cerebral biodistribution pattern of [123I]- ligand was evaluated in hypothalamus of anesthetized rabbit after Intravenous injection of 50 uCi after 5 min", "assay_type": "ADME, organism-based", "details": "in vivo", "method_in_brief": "as §2"}, "[20]": {"tested_on": "Oryctolagus cuniculus", "assay": "Biodistribution pattern of [123I]- ligand was evaluated in left atrial muscle of anesthetized rabbit after Intravenous injection of 50 uCi after 4 hr", "assay_type": "ADME, organism-based, Muscle tissue", "details": "in vivo", "method_in_brief": "as §1"}, "[21]": {"tested_on": "Oryctolagus cuniculus", "assay": "Biodistribution pattern of [123I]- ligand was evaluated in muscle of anesthetized rabbit after Intravenous injection of 50 uCi after 1 hr", "assay_type": "ADME, organism-based, Muscle tissue", "details": "in vivo", "method_in_brief": "as §1"}, "[22]": {"tested_on": "Oryctolagus cuniculus", "assay": "Biodistribution pattern of [123I]- ligand was evaluated in right atrial muscle of anesthetized rabbit after Intravenous injection of 50 uCi after 2 hr", "assay_type": "ADME, organism-based, Muscle tissue", "details": "in vivo", "method_in_brief": "as §2"}, "[23]": {"tested_on": "Oryctolagus cuniculus", "assay": "Biodistribution pattern of [123I]- ligand was evaluated in right atrial muscle of anesthetized rabbit after Intravenous injection of 50 uCi after 30 min", "assay_type": "ADME, organism-based, Muscle tissue", "details": "in vivo, 0.5 h", "method_in_brief": "as §2"}, "[24]": {"tested_on": "Oryctolagus cuniculus", "assay": "Biodistribution pattern of [123I]- ligand was evaluated in lung of anesthetized rabbit after Intravenous injection of 50 uCi after 1 hr", "assay_type": "ADME, organism-based", "details": "in vivo", "method_in_brief": "as §1"}, "[25]": {"tested_on": "Oryctolagus cuniculus", "assay": "Biodistribution pattern of [123I]- ligand was evaluated in blood of anesthetized rabbit after Intravenous injection of 50 uCi after 6 hr", "assay_type": "ADME, organism-based", "details": "in vivo", "method_in_brief": "as §1"}, "[26]": {"tested_on": "Oryctolagus cuniculus", "assay": "Cerebral biodistribution pattern of [123I]- ligand was evaluated in frontal cortex of anesthetized rabbit after Intravenous injection of 50 uCi after 5 min", "assay_type": "ADME, organism-based", "details": "in vivo", "method_in_brief": "as §2"}}, "data": [{"molecule": "CC(C)(/C=C/I)NC[C@H](O)COc1cccc2[nH]c3ccccc3c12", "values": [{"measurement": "ID x kg of body weight/g of tissue", "setting": "[1]", "result": 0.82, "unit": "%"}, {"measurement": "ID x kg of body weight/g of tissue", "setting": "[2]", "result": 0.03, "unit": "%"}, {"measurement": "ID x kg of body weight/g of tissue", "setting": "[3]", "result": 0.06, "unit": "%"}, {"measurement": "ID x kg of body weight/g of tissue", "setting": "[4]", "result": 0.71, "unit": "%"}, {"measurement": "ID x kg of body weight/g of tissue", "setting": "[5]", "result": 0.04, "unit": "%"}, {"measurement": "ID x kg of body weight/g of tissue", "setting": "[6]", "result": 0.05, "unit": "%"}, {"measurement": "ID x kg of body weight/g of tissue", "setting": "[7]", "result": 0.14, "unit": "%"}, {"measurement": "ID x kg of body weight/g of tissue", "setting": "[8]", "result": 0.28, "unit": "%"}, {"measurement": "ID x kg of body weight/g of tissue", "setting": "[9]", "result": 0.02, "unit": "%"}, {"measurement": "ID x kg of body weight/g of tissue", "setting": "[10]", "result": 0.11, "unit": "%"}, {"measurement": "ID x kg of body weight/g of tissue", "setting": "[11]", "result": 0.06, "unit": "%"}, {"measurement": "ID x kg of body weight/g of tissue", "setting": "[12]", "result": 0.12, "unit": "%"}, {"measurement": "ID x kg of body weight/g of tissue", "setting": "[13]", "result": 0.03, "unit": "%"}, {"measurement": "ID x kg of body weight/g of tissue", "setting": "[14]", "result": "< 0.21", "unit": "%"}, {"measurement": "ID x kg of body weight/g of tissue", "setting": "[15]", "result": 0.43, "unit": "%"}, {"measurement": "ID x kg of body weight/g of tissue", "setting": "[16]", "result": 0.02, "unit": "%"}, {"measurement": "ID x kg of body weight/g of tissue", "setting": "[17]", "result": "< 0.29", "unit": "%"}, {"measurement": "ID x kg of body weight/g of tissue", "setting": "[18]", "result": 0.06, "unit": "%"}, {"measurement": "ID x kg of body weight/g of tissue", "setting": "[19]", "result": 0.25, "unit": "%"}, {"measurement": "ID x kg of body weight/g of tissue", "setting": "[20]", "result": 0.11, "unit": "%"}, {"measurement": "ID x kg of body weight/g of tissue", "setting": "[21]", "result": 0.07, "unit": "%"}, {"measurement": "ID x kg of body weight/g of tissue", "setting": "[22]", "result": 0.13, "unit": "%"}, {"measurement": "ID x kg of body weight/g of tissue", "setting": "[23]", "result": 0.15, "unit": "%"}, {"measurement": "ID x kg of body weight/g of tissue", "setting": "[24]", "result": 1.43, "unit": "%"}, {"measurement": "ID x kg of body weight/g of tissue", "setting": "[25]", "result": 0.01, "unit": "%"}, {"measurement": "ID x kg of body weight/g of tissue", "setting": "[26]", "result": 0.27, "unit": "%"}]}]}
